# Measured values published in paper PMC7181320 (ACS Central Science, 2020).
# Entries after “also recorded” stand apart in the source; their conditions may differ. Like-named read-outs stand apart in the source and are kept apart here.
# Assays:
# Y256F = Y256F (Staphylococcus aureus, UniProt Q7BGA5, Y280F); test: Intrinsic Trp fluorescence quenching; format: binding; conditions: read-out: app Kd; SD, n = 2
# FhuD2 [1] = biological target: T1, FhuD2 (Staphylococcus aureus, UniProt Q7BGA5); test: Intrinsic Trp fluorescence quenching; format: binding; conditions: read-out: app Kd; SD, n = 2
# Y106F = Y106F (Staphylococcus aureus, UniProt Q7BGA5, Y130F); test: Intrinsic Trp fluorescence quenching; format: binding; conditions: read-out: app Kd; SD, n = 2
# W255A = W255A (Staphylococcus aureus, UniProt Q7BGA5, W279A); test: Intrinsic Trp fluorescence quenching; format: binding; conditions: read-out: app Kd; SD, n = 2
# W173A = W173A (Staphylococcus aureus, UniProt Q7BGA5, W197A); test: Intrinsic Trp fluorescence quenching; format: binding; conditions: read-out: app Kd; SD, n = 2
# Y169F = Y169F (Staphylococcus aureus, UniProt Q7BGA5, Y193F); test: Intrinsic Trp fluorescence quenching; format: binding; conditions: read-out: app Kd; SD, n = 2
# Y167F N-His6-FhuD2 = biological target: T2, Y167F N-His6-FhuD2 (Staphylococcus aureus, UniProt Q7BGA5, Y191F); test: Intrinsic Trp fluorescence quenching binding assay, FhuD2 mutant Y167F; design: species or system S. aureus; conditions: FhuD2 variant Y167F
# T2 sequence (Q7BGA5 25-302 Y191F): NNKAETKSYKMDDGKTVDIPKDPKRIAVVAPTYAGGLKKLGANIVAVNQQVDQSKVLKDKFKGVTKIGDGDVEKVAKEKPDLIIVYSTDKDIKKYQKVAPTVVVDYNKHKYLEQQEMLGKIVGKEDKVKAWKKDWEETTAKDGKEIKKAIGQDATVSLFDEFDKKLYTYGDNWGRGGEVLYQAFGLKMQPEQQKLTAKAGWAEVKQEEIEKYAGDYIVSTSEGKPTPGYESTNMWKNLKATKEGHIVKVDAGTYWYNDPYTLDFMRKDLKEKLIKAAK
# [2] = 25 °C; cited from earlier work
# W255A N-His6-FhuD2 = biological target: T3, W255A N-His6-FhuD2 (Staphylococcus aureus, UniProt Q7BGA5, W279A); test: Intrinsic Trp fluorescence quenching binding assay, FhuD2 mutant W255A; design: species or system S. aureus; conditions: FhuD2 variant W255A
# T3 sequence (Q7BGA5 25-302 W279A): T2 sequence (Q7BGA5 25-302 Y191F)
# Y169F N-His6-FhuD2 = biological target: T4, Y169F N-His6-FhuD2 (Staphylococcus aureus, UniProt Q7BGA5, Y193F); test: Intrinsic Trp fluorescence quenching binding assay, FhuD2 mutant Y169F; design: species or system S. aureus; conditions: FhuD2 variant Y169F
# T4 sequence (Q7BGA5 25-302 Y193F): T2 sequence (Q7BGA5 25-302 Y191F)
# R175A N-His6-FhuD2 = biological target: T5, R175A N-His6-FhuD2 (Staphylococcus aureus, UniProt Q7BGA5, R199A); test: Intrinsic Trp fluorescence quenching binding assay, FhuD2 mutant R175A; design: species or system S. aureus; conditions: FhuD2 variant R175A
# T5 sequence (Q7BGA5 25-302 R199A): T2 sequence (Q7BGA5 25-302 Y191F)
# W173A N-His6-FhuD2 = biological target: T6, W173A N-His6-FhuD2 (Staphylococcus aureus, UniProt Q7BGA5, W197A); test: Intrinsic Trp fluorescence quenching binding assay, FhuD2 mutant W173A; design: species or system S. aureus; conditions: FhuD2 variant W173A
# T6 sequence (Q7BGA5 25-302 W197A): T2 sequence (Q7BGA5 25-302 Y191F)
# Y254F N-His6-FhuD2 = biological target: T7, Y254F N-His6-FhuD2 (Staphylococcus aureus, UniProt Q7BGA5, Y278F); test: Intrinsic Trp fluorescence quenching binding assay, FhuD2 mutant Y254F; design: species or system S. aureus; conditions: FhuD2 variant Y254F
# T7 sequence (Q7BGA5 25-302 Y278F): T2 sequence (Q7BGA5 25-302 Y191F)
# [3] = Apparent KFe measurement by EDTA competition assay; format: physicochemical; conditions: 1.2 equiv EDTA, HEPES buffer pH 7.4
# Summary of the method: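 Ferric siderophore (ferrioxamine B or E) treated with 1.2 equiv EDTA, with or without stoichiometric FhuD2. Remaining ferric siderophore is followed continuously by absorbance at 427 nm and expressed as relative percentage remaining. Apparent log KFe is calculated from the decay plots. At least two independent trials are run, with standard deviations reported.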
# N-His6-FhuD2 = N-His6-FhuD2 (Staphylococcus aureus, UniProt Q7BGA5); test: Intrinsic Trp fluorescence quenching binding assay, wild-type N-His6-FhuD2; design: species or system S. aureus
# Summary of the method: (§1)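 Purified SBP constructs, truncated with an N-terminal His6 tag replacing the signal peptide. Binding of the fluorescent desferrioxamine probe, in metal-free and ferric forms, was read as quenching of the protein's intrinsic Trp fluorescence.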
# N-His6-YxeB = N-His6-YxeB (Bacillus subtilis, UniProt P54941); test: Intrinsic Trp fluorescence quenching binding assay, wild-type N-His6-YxeB; design: species or system B. subtilis
# Chain of N-His6-YxeB (P54941 21-321): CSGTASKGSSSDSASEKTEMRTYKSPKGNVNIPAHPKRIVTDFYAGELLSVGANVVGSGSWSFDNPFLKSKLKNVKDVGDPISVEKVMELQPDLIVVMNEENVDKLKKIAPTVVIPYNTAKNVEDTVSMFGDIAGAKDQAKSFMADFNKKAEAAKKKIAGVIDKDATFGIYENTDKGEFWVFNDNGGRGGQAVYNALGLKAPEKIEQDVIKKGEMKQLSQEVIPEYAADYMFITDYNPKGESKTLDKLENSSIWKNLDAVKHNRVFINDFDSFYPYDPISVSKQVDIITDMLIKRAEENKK
# Summary of the method: as §1
# FhuD2 [4] = test: FhuD2-catalyzed iron exchange from holo-Tf to DFO-NBD with additives; format: biochemical, S. aureus; conditions: 25 mM additive, 4 μM holo-Tf, 2 μM DFO-NBD
# Summary of the method: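 FhuD2 is a truncated S. aureus construct with the N-terminal signal peptide replaced by an N-terminal His6 tag, used at 100 nM with holo-transferrin as iron donor. The reaction is started by adding the DFO-NBD probe, and fluorescence (ex 475 nm, em 560 nm) is monitored continuously. Quenching is expressed as percentage change relative to a control containing DFO-NBD and FhuD2 without iron donor.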
# SBPs (FhuD2 or YxeB) = format: biochemical, S. aureus and B. subtilis; conditions: SBP-catalyzed exchange, FhuD2 and YxeB
# Summary of the method: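 Truncated SBPs (FhuD2 or YxeB), each expressed with an N-terminal His6 tag in place of the signal peptide, at 100 nM with 4 μM ferric donor (FOB, FOE or human holo-transferrin). Started by adding 2 μM DFO-NBD probe, then fluorescence followed continuously (ex 475 nm; em 565 nm). Percent change in relative emission taken at 15 min against a matching no-SBP reaction.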
# Y106F N-His6-FhuD2 = Y106F N-His6-FhuD2 (Staphylococcus aureus, UniProt Q7BGA5, Y130F); test: Intrinsic Trp fluorescence quenching binding assay, FhuD2 mutant Y106F; design: species or system S. aureus; conditions: FhuD2 variant Y106F
# Y256F N-His6-FhuD2 = Y256F N-His6-FhuD2 (Staphylococcus aureus, UniProt Q7BGA5, Y280F); test: Intrinsic Trp fluorescence quenching binding assay, FhuD2 mutant Y256F; design: species or system S. aureus
# Y254F = Y254F (Staphylococcus aureus, UniProt Q7BGA5, Y278F); test: Intrinsic Trp fluorescence quenching; format: binding; conditions: read-out: app Kd; SD, n = 2
# R175A = R175A (Staphylococcus aureus, UniProt Q7BGA5, R199A); test: Intrinsic Trp fluorescence quenching; format: binding; conditions: read-out: app Kd; SD, n = 2
# FhuD2 [5] = biological target: T1, FhuD2; test: Intrinsic Trp fluorescence quenching; format: binding; conditions: read-out: app Kd; SD, n = 2; cited from earlier work
# FhuD2 Y256F (S. aureus) = test: other fluorescence titration
# Chain of human holo-transferrin (P02787 20-698): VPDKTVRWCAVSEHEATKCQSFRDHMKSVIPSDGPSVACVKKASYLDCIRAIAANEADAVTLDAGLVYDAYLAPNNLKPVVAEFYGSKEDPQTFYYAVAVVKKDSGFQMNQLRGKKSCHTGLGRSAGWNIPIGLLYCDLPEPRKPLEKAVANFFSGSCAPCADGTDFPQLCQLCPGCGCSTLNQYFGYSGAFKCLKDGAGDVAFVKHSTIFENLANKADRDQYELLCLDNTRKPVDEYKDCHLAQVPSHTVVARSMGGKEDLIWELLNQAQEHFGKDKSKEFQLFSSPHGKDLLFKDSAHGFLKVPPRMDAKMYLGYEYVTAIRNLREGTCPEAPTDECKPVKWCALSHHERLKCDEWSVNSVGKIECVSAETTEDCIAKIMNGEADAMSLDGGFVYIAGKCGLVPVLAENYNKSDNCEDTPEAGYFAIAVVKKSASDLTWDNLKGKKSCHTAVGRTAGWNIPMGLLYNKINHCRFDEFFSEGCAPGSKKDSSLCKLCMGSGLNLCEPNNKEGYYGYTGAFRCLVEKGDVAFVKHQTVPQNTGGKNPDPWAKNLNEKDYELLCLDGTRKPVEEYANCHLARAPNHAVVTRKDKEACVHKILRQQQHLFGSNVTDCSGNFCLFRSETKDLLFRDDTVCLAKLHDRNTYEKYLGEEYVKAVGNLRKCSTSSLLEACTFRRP
compound,measurement,setting,value
"O=C1CCC(=O)N(O)CCCCCNC(=O)CCC(=O)N(O)CCCCCNC(=O)CCC(=O)N(O)CCCCCN1.[Fe+3] [FOE, ferrioxamine E]",Kd,Y256F,40 ± 20 nM
same,Kd,FhuD2 [1],50 ± 6 nM
same,Kd,Y106F,80 ± 10 nM
same,Kd,W255A,30 ± 9 nM
same,Kd,W173A,90 ± 30 nM
same,Kd,Y169F,20 ± 2 nM
"transferrin: human ferric holo-transferrin, host iron source and iron donor substrate",Kd,Y167F N-His6-FhuD2; read-out: app Kd,80 ± 20 nM
same,log KFe,[2],≈ 22
same,Kd,W255A N-His6-FhuD2; read-out: app Kd,110 ± 80 nM
same,Kd,Y169F N-His6-FhuD2; read-out: app Kd,110 ± 20 nM
same,Kd,R175A N-His6-FhuD2; read-out: app Kd,110 ± 30 nM
same,Kd,W173A N-His6-FhuD2; read-out: app Kd,140 ± 30 nM
same,Kd,Y254F N-His6-FhuD2; read-out: app Kd,90 ± 20 nM
"CC(=O)N([O-])CCCCCNC(=O)CCC(=O)N([O-])CCCCCNC(=O)CCC(=O)N([O-])CCCCCNc1ccc([N+](=O)[O-])c2nonc12.[Fe+3] [FO-NBD, ferrioxamine B-2-(4-nitro-2,1,3-benzoxadiazol-7-yl) conjugate]",apparent log KFe,[3]; no FhuD2,30.8 ± 0.3
same,app Kd,"N-His6-FhuD2; wild-type N-His6-FhuD2 100 nM, TBS buffer pH 7.4, one site binding model",nanomolar affinity
same,app Kd,"N-His6-YxeB; wild-type N-His6-YxeB 100 nM, TBS buffer pH 7.4, one site binding model",nanomolar affinity
O=C([O-])O.[Na+] [NaHCO3],effect on FhuD2-catalyzed exchange of iron from holo-Tf to DFO-NBD,FhuD2 [4],no apparent effect
"CC(=O)N([O-])CCCCCNC(=O)CCC(=O)N([O-])CCCCCNC(=O)CCC(=O)N([O-])CCCCCN.[Fe+3] [FOB, ferrioxamine B]",Kd,Y167F N-His6-FhuD2; read-out: app Kd,40 ± 6 nM
same,apparent log KFe,[3]; 1:1 stoichiometric complex with FhuD2,28.5 ± 0.1
same,apparent log KFe,[3]; no FhuD2,30.3 ± 0.4
same,ability to serve as ferric iron donor to DFO-NBD,SBPs (FhuD2 or YxeB),serve as a donor of ferric iron; also recorded: serve as iron donor substrates
same,Kd,Y256F,60 ± 10 nM
same,Kd,Y106F N-His6-FhuD2; read-out: app Kd,40 ± 8 nM
same,Kd,"Y256F N-His6-FhuD2; read-out: app Kd, FhuD2 variant Y256F",60 ± 10 nM
same,Kd,Y106F,40 ± 8 nM
same,Kd,W255A N-His6-FhuD2; read-out: app Kd,60 ± 50 nM
same,Kd,Y254F,10 ± 2 nM
same,Kd,Y169F N-His6-FhuD2; read-out: app Kd,40 ± 9 nM
same,Kd,R175A,30 ± 9 nM
same,Kd,Y169F,40 ± 9 nM
same,Kd,W173A N-His6-FhuD2; read-out: app Kd,60 ± 8 nM
same,Kd,Y254F N-His6-FhuD2; read-out: app Kd,10 ± 2 nM
same,Kd,FhuD2 [5],30 ± 6 nM
human holo-transferrin (from UniProt P02787 20-698) (natural protein),Kd,FhuD2 Y256F (S. aureus),70 nM
"CC(=O)N(O)CCCCCNC(=O)CCC(=O)N(O)CCCCCNC(=O)CCC(=O)N(O)CCCCCN [DFOB, desferrioxamine B]",Kd,Y167F N-His6-FhuD2; app Kd,60 ± 9 nM
same,Kd,Y106F N-His6-FhuD2; app Kd,80 ± 20 nM
same,Kd,N-His6-FhuD2,90 ± 10 nM
same,Kd,Y256F N-His6-FhuD2,80 ± 30 nM
same,Kd,W255A N-His6-FhuD2; app Kd,60 ± 20 nM
same,Kd,Y169F N-His6-FhuD2; app Kd,70 ± 10 nM
same,Kd,R175A N-His6-FhuD2; app Kd,40 ± 9 nM
same,Kd,N-His6-YxeB,30 ± 20 nM
same,Kd,W173A N-His6-FhuD2; app Kd,100 ± 50 nM
same,Kd,Y254F N-His6-FhuD2; app Kd,50 ± 10 nM
